Laboratory results: ChEMBL document CHEMBL1123659, “2-Phenylindoles. Effect of N-benzylation on estrogen receptor affinity, estrogenic properties, and mammary tumor inhibiting activity” (J Med Chem, 1987)
Values joined by “and” are separate entries in the source; they are usually repeats but may differ in a detail not shown here. Identical values can stand only once. Each block holds one compound with its values, some of them ahead of it.

Legend:
[1] = molecular target: Estrogen receptor (Bos taurus) (UniProt Q9XSB5+P49884); assay: Relative binding affinity for the calf uterine estrogen receptor by 17-beta-[3H]-estradiol displacement.; assay type: protein assay
Outline: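 Calf uterine cytosol (105000g supernatant, 3 mg/mL protein final) in Tris-EDTA-NaN3 buffer, pH 7.5. Incubated with 5 nM 17β-[3H]estradiol and 10^-9–10^-5 M competitor for 18 h at 4 °C. Dextran-coated charcoal added for 90 min, then supernatant radioactivity counted. Nonspecific binding taken with 5 µM estradiol. RBA = molar ratio of estradiol to competitor at 50% displacement ×100.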

[2] = molecular target: T1, Estrogen receptor (Mus musculus) (UniProt O08537+P19785); assay: Anti-estrogenic activity as Uterus dry weight (mg)/body weight (g) *100 in mice at 625 ug; assay type: functional, tissue-based
Outline: (§1)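 Immature mice, sc injection on three consecutive days of test compound together with a standard 0.4 µg estrone per animal and day. Dose per animal. Control animals got vehicle. Killed 24 h after the last injection. Uteri Bouin-fixed, cleaned, washed in alcoholic LiCl, dried at 100 °C for 24 h and weighed. Read-out is uterine dry weight (mg)/body weight (g) ×100, mean of 10 animals ± SD.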

[3] = molecular target: T1, Estrogen receptor (Mus musculus); assay: Estrogenic activity as Uterus dry weight (mg)/body weight (g) *100 in mice at 25 ug
[4] = molecular target: T1, Estrogen receptor (Mus musculus); assay: Estrogenic activity as Uterus dry weight (mg)/body weight (g) *100 in mice at 5 ug
[5] = molecular target: T1, Estrogen receptor (Mus musculus); assay: (§2) Estrogenic activity as Uterus dry weight (mg)/body weight (g) *100 in mice with 0.4 ug estrone; assay type: functional, tissue-based
Outline: (§3)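 Immature mice given 0.4 µg estrone per animal sc on three consecutive days. Control animals got vehicle. Killed 24 h after the last injection. Uteri fixed in Bouin, dried at 100 °C for 24 h and weighed. Result expressed as uterine dry weight (mg)/body weight (g) ×100, mean of 10 animals ± SD.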

[6] = molecular target: T1, Estrogen receptor (Mus musculus); assay: as §2; assay type: functional, tissue-based; outline: as §3; remark: listed apart in the source
[7] = molecular target: T1, Estrogen receptor (Mus musculus); assay: Anti-estrogenic activity as Uterus dry weight (mg)/body weight (g) *100 in mice at 125 ug; assay type: functional, tissue-based; outline: as §1
[8] = molecular target: T1, Estrogen receptor (Mus musculus); assay: Anti-estrogenic activity as Uterus dry weight (mg)/body weight (g) *100 in mice at 250 ug; assay type: functional, tissue-based; outline: as §1
[9] = molecular target: T1, Estrogen receptor (Mus musculus); assay: Anti-estrogenic activity as Uterus dry weight (mg)/body weight (g) *100 in mice at 75 ug; assay type: functional, tissue-based; outline: as §1
[10] = molecular target: T1, Estrogen receptor (Mus musculus); assay: Estrogenic activity as Uterus dry weight (mg)/body weight (g) *100 in mice at 625 ug
[11] = molecular target: T1, Estrogen receptor (Mus musculus); assay: Anti-estrogenic activity as Uterus dry weight (mg)/body weight (g) *100 in mice at 25 ug; assay type: functional, tissue-based; outline: as §1
MCF7 [12] = assay: Effect on [3H]thymidine incorporation into estrogen receptor positive MCF-7 human breast carcinoma cells at 10e-6 M (ex 1); assay type: functional
Outline: (§4)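 MCF-7 cells kept in MEM with 5% charcoal-stripped newborn calf serum for two weeks. About 2×10^4 cells per well plated, then one day later exposed to compound in 0.1% ethanol. Ethanol-only controls. Medium changed on day 4. Three days later cells labelled with 1 µCi [3H]thymidine per well for 2 h. TCA-insoluble radioactivity per dish counted, mean of six dishes ± SD, expressed as % T/C.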

MCF7 [13] = assay: Effect on [3H]thymidine incorporation into estrogen receptor positive MCF-7 human breast carcinoma cells at 10e-7 M (ex 1); assay type: functional; outline: as §4
[14] = molecular target: T1, Estrogen receptor (Mus musculus); assay: Anti-estrogenic activity as Uterus dry weight (mg)/body weight (g) *100 in mice at 1 ug; assay type: functional, tissue-based; outline: as §1
[15] = molecular target: T1, Estrogen receptor (Mus musculus); assay: Anti-estrogenic activity as Uterus dry weight (mg)/body weight (g) *100 in mice at 5 ug; assay type: functional, tissue-based; outline: as §1
[16] = molecular target: T1, Estrogen receptor (Mus musculus); assay: Percent inhibition of estrone-stimulated uterine growth in mice; assay type: functional; set-up: concentration or dose not given beside the values; details: concentration not given here
Outline: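 Mouse antiuterotrophic test. Immature mice injected sc on three consecutive days with 0.4 µg estrone plus increasing doses per animal of test compound. Dry uterine weight/body weight ×100 determined 24 h after the last injection, 10 animals per group. Inhibition (%) = 100 − [(E_S,T − E_V)/(E_S − E_V)] ×100, where E_S is estrone alone and E_V is vehicle. Significance by Mann-Whitney U-test.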

[17] = molecular target: T1, Estrogen receptor (Mus musculus); assay: as §2; assay type: functional, tissue-based; outline: as §3; remark: listed apart in the source
[18] = molecular target: T1, Estrogen receptor (Mus musculus); assay: as §2; assay type: functional, tissue-based; outline: as §3; remark: listed apart in the source
MDA-MB-231 [19] = assay: Effect on [3H]thymidine incorporation into estrogen receptor negative MDA-MB 231 human breast carcinoma cells at 1*10e-6 M; assay type: functional
MDA-MB-231 [20] = assay: Effect on [3H]thymidine incorporation into estrogen receptor negative MDA-MB 231 human breast carcinoma cells at 5*10e-6 M; assay type: functional
MCF7 [21] = assay: Effect on [3H]thymidine incorporation into estrogen receptor positive MCF-7 human breast carcinoma cells at 10e-7 M (ex 2)
MDA-MB-231 [22] = assay: Effect on [3H]thymidine incorporation into estrogen receptor negative MDA-MB 231 human breast carcinoma cells at 1*10e-5 M (ex 1); assay type: functional
MCF7 [23] = assay: Effect on [3H]thymidine incorporation into estrogen receptor positive MCF-7 human breast carcinoma cells at 10e-5 M (ex 1); assay type: functional; outline: as §4
MCF7 [24] = assay: Effect on [3H]thymidine incorporation into estrogen receptor positive MCF-7 human breast carcinoma cells at 10e-6 M (ex 2)
MCF7 [25] = assay: Effect on [3H]thymidine incorporation into estrogen receptor positive MCF-7 human breast carcinoma cells at 10e-6 M (ex 2); assay type: functional; outline: as §4
MCF7 [26] = assay: Effect on [3H]thymidine incorporation into estrogen receptor positive MCF-7 human breast carcinoma cells at 10e-7 M (experiment 2); assay type: functional; outline: as §4
MCF7 [27] = assay: Effect on [3H]-thymidine incorporation into estrogen receptor positive MCF-7 human breast carcinoma cells at 10e-7 M (ex 1); assay type: functional; outline: as §4
MCF7 [28] = assay: Effect on [3H]-thymidine incorporation into estrogen receptor positive MCF-7 human breast carcinoma cells at 10e-6 M (exp 1); assay type: functional; outline: as §4
[29] = in the assay text read “Estrogenic activity” for “Anti-estrogenic activity”

T1 sequence (O08537 whole entry, looked up): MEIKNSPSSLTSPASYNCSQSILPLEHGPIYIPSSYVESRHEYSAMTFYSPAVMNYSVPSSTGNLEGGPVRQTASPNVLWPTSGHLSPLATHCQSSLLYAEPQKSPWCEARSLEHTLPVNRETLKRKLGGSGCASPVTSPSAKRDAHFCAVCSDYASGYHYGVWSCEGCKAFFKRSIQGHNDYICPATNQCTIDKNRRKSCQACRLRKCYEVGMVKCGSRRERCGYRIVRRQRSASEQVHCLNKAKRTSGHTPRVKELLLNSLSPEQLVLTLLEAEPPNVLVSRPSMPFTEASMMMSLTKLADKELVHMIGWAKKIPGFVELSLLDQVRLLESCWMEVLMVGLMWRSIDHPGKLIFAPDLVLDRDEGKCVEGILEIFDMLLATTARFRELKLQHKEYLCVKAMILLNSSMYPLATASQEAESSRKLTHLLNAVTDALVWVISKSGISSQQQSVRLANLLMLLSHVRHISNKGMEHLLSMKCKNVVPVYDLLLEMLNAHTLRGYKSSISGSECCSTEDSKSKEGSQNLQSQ
T1 sequence (P19785 whole entry, looked up): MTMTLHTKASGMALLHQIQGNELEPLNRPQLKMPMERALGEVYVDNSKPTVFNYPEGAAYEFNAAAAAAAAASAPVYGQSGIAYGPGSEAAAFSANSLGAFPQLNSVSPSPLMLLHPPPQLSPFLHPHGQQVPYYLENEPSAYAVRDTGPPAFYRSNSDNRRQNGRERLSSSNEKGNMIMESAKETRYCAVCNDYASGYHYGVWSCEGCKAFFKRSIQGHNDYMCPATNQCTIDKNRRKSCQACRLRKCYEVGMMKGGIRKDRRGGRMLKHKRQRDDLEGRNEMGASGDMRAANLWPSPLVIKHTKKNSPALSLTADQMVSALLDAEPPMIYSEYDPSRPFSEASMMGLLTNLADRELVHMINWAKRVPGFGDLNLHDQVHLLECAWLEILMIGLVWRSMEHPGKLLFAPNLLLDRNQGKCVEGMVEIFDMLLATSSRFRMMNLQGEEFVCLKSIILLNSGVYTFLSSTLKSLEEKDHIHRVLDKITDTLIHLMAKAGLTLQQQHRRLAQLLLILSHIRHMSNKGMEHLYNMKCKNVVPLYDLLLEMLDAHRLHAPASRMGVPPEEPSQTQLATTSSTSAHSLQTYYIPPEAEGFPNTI

relative binding affinity (RBA) [1]: 8
SMILES: Cc1c(-c2ccc(O)cc2)n(Cc2ccc(O)cc2)c2ccc(O)cc12

relative binding affinity (RBA) [1]: 5.1
SMILES: Cc1c(-c2ccc(O)cc2)n(Cc2cccc(Cl)c2)c2ccc(O)cc12

relative binding affinity (RBA) [1]: 8.7
SMILES: Cc1c(-c2ccc(O)cc2)n(Cc2ccccc2Cl)c2ccc(O)cc12

relative binding affinity (RBA) [1]: 16
SMILES: Cc1c(-c2ccc(O)cc2)n(Cc2ccccc2)c2ccc(O)cc12
T/C (MCF7 [12]): 17.4 ×10^4 per dish
T/C (MCF7 [13]): 20.3 ×10^4 per dish

relative binding affinity (RBA) [1]: 5.2
SMILES: Cc1c(-c2ccc(O)cc2)n(CC2CCCCC2)c2ccc(O)cc12

relative binding affinity (RBA) [1]: 6.6
SMILES: Cc1cccc(Cn2c(-c3ccc(O)cc3)c(C)c3cc(O)ccc32)c1

relative binding affinity (RBA) [1]: 8
SMILES: Cc1c(-c2ccc(O)cc2)n(Cc2ccc(Cl)cc2)c2ccc(O)cc12

relative binding affinity (RBA) [1]: 11
SMILES: Cc1ccc(Cn2c(-c3ccc(O)cc3)c(C)c3cc(O)ccc32)cc1

The next lines start with the compound.

SMILES: CC(=O)Oc1ccc(-c2c(C)c3cc(OC(C)=O)ccc3n2Cc2ccc(C#N)cc2)cc1
Activity [2]: 31.5
Activity [3]: 15.1
Activity [4]: 14
Activity [5]: 48.2
Activity [6]: 43.7
Activity [7]: 30.5
Activity [7, 29]: 20
Activity [8]: 30.4
Activity [9]: 34.1
Activity [10]: 27.4
Activity [11]: 37.9

SMILES: Cc1c(-c2ccc(O)cc2)n(CCc2ccccc2)c2ccc(O)cc12
relative binding affinity (RBA) [1]: 2

SMILES: Cc1c(-c2ccc(O)cc2)n(-c2ccccc2)c2cc(O)ccc12
relative binding affinity (RBA) [1]: 7.5

SMILES: COc1ccc(Cn2c(-c3ccc(OC(C)=O)cc3)c(C)c3cc(OC(C)=O)ccc32)cc1
Activity [14]: 47.1
Activity [15]: 47.4
Activity [3]: 14.7
Activity [4]: 14.3
Activity [5]: 52.2
Activity [6]: 47.8
Activity [7]: 40.1
Activity [7, 29]: 30.9
Activity [10]: 45
inhibition [16]: 23%
Activity [11]: 46.8

SMILES: CC(=O)Oc1ccc(-c2c(C)c3cc(OC(C)=O)ccc3n2Cc2ccccc2)cc1
Activity [14]: 49.9
Activity [15]: 48.7
Activity [3]: 22.6
Activity [4]: 13.3
Activity [5]: 47.4
Activity [7]: 34.7
Activity [7, 29]: 30.7
Activity [17]: 48.2
Activity [10]: 38.1
inhibition [16]: 17% and < 42%
Activity [11]: 42.8

SMILES: Cc1c(-c2ccc(O)cc2)n(Cc2ccccc2)c2ccccc12
relative binding affinity (RBA) [1]: 0.55

SMILES: CC(=O)Oc1ccc(-c2c(C)c3ccc(OC(C)=O)cc3n2-c2ccccc2)cc1
Activity [14]: 43.2
Activity [15]: 41
Activity [3]: 17.8
Activity [4]: 13.4
Activity [5]: 42
Activity [6]: 42
Activity [7]: 32.4
Activity [7, 29]: 26.4
Activity [10]: 34.8
inhibition [16]: 33%
Activity [11]: 43.5

SMILES: Cc1c(-c2ccc(O)cc2)n(Cc2c(Cl)cccc2Cl)c2ccc(O)cc12
relative binding affinity (RBA) [1]: 3.6

SMILES: Cc1c(-c2ccc(O)cc2)n(C(=O)c2ccccc2)c2ccc(O)cc12
relative binding affinity (RBA) [1]: 2.4

SMILES: CC(=O)Oc1ccc(-c2c(C)c3ccc(OC(C)=O)cc3n2Cc2ccccc2)cc1
Activity [14]: 54.2
Activity [15]: 50.4
Activity [3]: 17.1
Activity [4]: 12.3
Activity [18]: 48.2
Activity [5]: 46.5
Activity [7]: 44.6
Activity [7, 29]: 32.4
Activity [10]: 32.6
inhibition [16]: 11%
Activity [11]: 52.1

SMILES: Cc1c(-c2ccc(O)cc2)n(Cc2ccc(C#N)cc2)c2ccc(O)cc12
T/C (MDA-MB-231 [19]): 10.5 ×10^4 per dish
T/C (MDA-MB-231 [20]): 10.5 ×10^4 per dish
T/C (MCF7 [21]): 17.3 ×10^4 per dish
T/C (MDA-MB-231 [22]): 11 ×10^4 per dish
T/C (MCF7 [23]): 1.3 ×10^4 per dish
T/C (MCF7 [24]): 7.8 ×10^4 per dish
relative binding affinity (RBA) [1]: 14

SMILES: Cc1c(-c2ccccc2)n(Cc2ccccc2)c2ccc(O)cc12
relative binding affinity (RBA) [1]: 2.6

SMILES: Cc1c(-c2ccc(O)cc2)n(-c2ccccc2)c2ccc(O)cc12
relative binding affinity (RBA) [1]: 9

SMILES: CC/C(=C(\c1ccccc1)c1ccc(OCCN(C)C)cc1)c1ccccc1 [TAMOXIFEN]
T/C (MCF7 [25]): 5.3 ×10^4 per dish
T/C (MCF7 [26]): 6.7 ×10^4 per dish and 10.8 ×10^4 per dish
T/C (MCF7 [27]): 4.5 ×10^4 per dish
T/C (MCF7 [28]): 2.2 ×10^4 per dish

SMILES: Cc1c(-c2ccc(O)cc2)n(Cc2ccccc2)c2cc(O)ccc12
relative binding affinity (RBA) [1]: 11

SMILES: CC(=O)Oc1ccc(-c2c(C)c3cc(OC(C)=O)ccc3n2Cc2ccc(C)cc2)cc1
Activity [14]: 49.2
Activity [15]: 46.3
Activity [3]: 20.3
Activity [4]: 14.4
Activity [6]: 46.5 and 47.8
Activity [7]: 36
Activity [7, 29]: 32.9
Activity [10]: 40
inhibition [16]: 16% and < 35%
Activity [11]: 42.5

SMILES: Cc1c(-c2cccc(O)c2)n(Cc2ccccc2)c2ccc(O)cc12
relative binding affinity (RBA) [1]: 3
